According to ChEMBL document CHEMBL3804758, “Click-based synthesis and antitubercular evaluation of novel dibenzo[b,d]thiophene-1,2,3-triazoles with piperidine, piperazine, morpholine and thiomorpholine appendages” (Bioorg Med Chem Lett, 2016):
In brackets after ≈: the same amount, converted by molar mass.

System: Mycobacterium tuberculosis
Assay: Antimycobacterial activity against Mycobacterium tuberculosis H37Rv ATCC 27294 after 28 days by agar dilution technique
Format: functional
Conditions: H37Rv ATCC 27294, 672 h
How it was run: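 Agar dilution in Middlebrook 7H11 with OADC supplement. Two-fold serial dilutions from 50.0 down to 0.4 µg/mL were incorporated into the agar. Inoculum of H37Rv came from fresh 7H11/OADC slants, suspended in saline diluted to […]. 5 μL was spotted per tube, incubated at 37 °C and read after 28 days. MIC was the lowest concentration giving complete growth inhibition, done in triplicate.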

CC(C)(C)c1ccc(-c2cn(C(CN3CCOCC3)c3ccc4sc5ccccc5c4c3)nn2)cc1 (stereo not drawn)
MIC: 6.25 µg/mL (≈ 12.6 µM)

CCCCc1cn(C(CN2CCSCC2)c2ccc3sc4ccccc4c3c2)nn1 (stereo not drawn)
MIC: 25 µg/mL (≈ 57.3 µM)

NC(=O)c1cnccn1 [PYRAZINAMIDE]
MIC: 50 µg/mL (≈ 406 µM)

Cc1ccc(-c2cn(C(CN3CCOCC3)c3ccc4sc5ccccc5c4c3)nn2)cc1 (stereo not drawn)
MIC: 25 µg/mL (≈ 55 µM)

CC[C@@H](CO)NCCN[C@@H](CC)CO [ETHAMBUTOL]
MIC: 3.13 µg/mL (≈ 15.3 µM)

CCCCc1cn(C(CN2CCCCC2)c2ccc3sc4ccccc4c3c2)nn1 (stereo not drawn)
MIC: 0.78 µg/mL (≈ 1.86 µM)

Cc1ccc(-c2cn(C(CN3CCNCC3)c3ccc4sc5ccccc5c4c3)nn2)cc1 (stereo not drawn)
MIC: 6.25 µg/mL (≈ 13.8 µM)

CC(C)(C)c1ccc(-c2cn(C(CN3CCNCC3)c3ccc4sc5ccccc5c4c3)nn2)cc1 (stereo not drawn)
MIC: 6.25 µg/mL (≈ 12.6 µM)

Cc1ccc(-c2cn(C(CN3CCSCC3)c3ccc4sc5ccccc5c4c3)nn2)cc1 (stereo not drawn)
MIC: 12.5 µg/mL (≈ 26.6 µM)

O=[N+]([O-])c1ccc(-c2cn(C(CN3CCSCC3)c3ccc4sc5ccccc5c4c3)nn2)cc1 (stereo not drawn)
MIC: 25 µg/mL (≈ 49.8 µM)

CC(C)(C)c1ccc(-c2cn(C(CN3CCCCC3)c3ccc4sc5ccccc5c4c3)nn2)cc1 (stereo not drawn)
MIC: 3.12 µg/mL (≈ 6.31 µM)

OCCN1CCN(CC(c2ccc3sc4ccccc4c3c2)n2cc(-c3ccc(F)cc3Cl)nn2)CC1 (stereo not drawn)
MIC: 12.5 µg/mL (≈ 23.3 µM)

Fc1ccc(-c2cn(C(CN3CCCCC3)c3ccc4sc5ccccc5c4c3)nn2)c(Cl)c1 (stereo not drawn)
MIC: 50 µg/mL (≈ 102 µM)

Cc1ccc(-c2cn(C(CN3CCN(CCO)CC3)c3ccc4sc5ccccc5c4c3)nn2)cc1 (stereo not drawn)
MIC: 50 µg/mL (≈ 100 µM)

CCCCc1cn(C(CN2CCNCC2)c2ccc3sc4ccccc4c3c2)nn1 (stereo not drawn)
MIC: 12.5 µg/mL (≈ 29.8 µM)

CC(C)(C)c1ccc(-c2cn(C(CN3CCSCC3)c3ccc4sc5ccccc5c4c3)nn2)cc1 (stereo not drawn)
MIC: 6.25 µg/mL (≈ 12.2 µM)

Fc1ccc(-c2cn(C(CN3CCNCC3)c3ccc4sc5ccccc5c4c3)nn2)c(Cl)c1 (stereo not drawn)
MIC: 1.56 µg/mL (≈ 3.17 µM)

Cc1ccc(-c2cn(C(CN3CCCCC3)c3ccc4sc5ccccc5c4c3)nn2)cc1 (stereo not drawn)
MIC: 50 µg/mL (≈ 110 µM)

O=[N+]([O-])c1ccc(-c2cn(C(CN3CCNCC3)c3ccc4sc5ccccc5c4c3)nn2)cc1 (stereo not drawn)
MIC: 3.12 µg/mL (≈ 6.44 µM)

c1ccc(-c2cn(C(CN3CCNCC3)c3ccc4sc5ccccc5c4c3)nn2)cc1 (stereo not drawn)
MIC: 12.5 µg/mL (≈ 28.4 µM)

Fc1ccc(-c2cn(C(CN3CCOCC3)c3ccc4sc5ccccc5c4c3)nn2)c(Cl)c1 (stereo not drawn)
MIC: 25 µg/mL (≈ 50.7 µM)

CCCCc1cn(C(CN2CCOCC2)c2ccc3sc4ccccc4c3c2)nn1 (stereo not drawn)
MIC: 50 µg/mL (≈ 119 µM)

c1ccc(-c2cn(C(CN3CCOCC3)c3ccc4sc5ccccc5c4c3)nn2)cc1 (stereo not drawn)
MIC: 50 µg/mL (≈ 113 µM)

CCCCc1cn(C(CN2CCN(CCO)CC2)c2ccc3sc4ccccc4c3c2)nn1 (stereo not drawn)
MIC: 6.25 µg/mL (≈ 13.5 µM)

O=[N+]([O-])c1ccc(-c2cn(C(CN3CCN(CCO)CC3)c3ccc4sc5ccccc5c4c3)nn2)cc1 (stereo not drawn)
MIC: 12.5 µg/mL (≈ 23.6 µM)

O=[N+]([O-])c1ccc(-c2cn(C(CN3CCOCC3)c3ccc4sc5ccccc5c4c3)nn2)cc1 (stereo not drawn)
MIC: 50 µg/mL (≈ 103 µM)

Fc1ccc(-c2cn(C(CN3CCSCC3)c3ccc4sc5ccccc5c4c3)nn2)c(Cl)c1 (stereo not drawn)
MIC: 12.5 µg/mL (≈ 24.6 µM)

OCCN1CCN(CC(c2ccc3sc4ccccc4c3c2)n2cc(-c3ccccc3)nn2)CC1 (stereo not drawn)
MIC: 12.5 µg/mL (≈ 25.8 µM)

c1ccc(-c2cn(C(CN3CCCCC3)c3ccc4sc5ccccc5c4c3)nn2)cc1 (stereo not drawn)
MIC: 0.78 µg/mL (≈ 1.78 µM)

NNC(=O)c1ccncc1 [ISONIAZID]
MIC: 0.1 µg/mL (≈ 0.729 µM)

c1ccc(-c2cn(C(CN3CCSCC3)c3ccc4sc5ccccc5c4c3)nn2)cc1 (stereo not drawn)
MIC: 50 µg/mL (≈ 109 µM)

O=[N+]([O-])c1ccc(-c2cn(C(CN3CCCCC3)c3ccc4sc5ccccc5c4c3)nn2)cc1 (stereo not drawn)
MIC: 50 µg/mL (≈ 103 µM)

CC(C)(C)c1ccc(-c2cn(C(CN3CCN(CCO)CC3)c3ccc4sc5ccccc5c4c3)nn2)cc1 (stereo not drawn)
MIC: 25 µg/mL (≈ 46.3 µM)
